Experimental data from different studies.
Lines come from different studies, so protocols differ.
Cell line: HCT-116
Effect on: cell growth or viability

COc1ccc(-c2cc(-c3ccc(OC)cc3)c3c(=O)n(C)c(=O)n(C)c3n2)cc1 — IC50 (MTT; 48 h): 11600 nM
C=C(F)C(=O)N1CCN(c2nc(OC[C@@H]3CCCN3C)nc3c2CCN(c2cccc4cccc(Cl)c24)C3)C[C@@H]1CC#N — IC50 (ATP luminescence; 3D culture): > 1000 nM
COc1nc(NCc2cn(-c3ccc(NC(=O)c4ccc(Br)cc4)cc3)nn2)nc(OC)n1 — IC50 (MTT; 72 h): 56.6 nM
Cc1nc(Nc2ccc3c(c2)/C(=C/c2ccccc2)C(=O)N3C)c2ccccc2n1 — IC50 (MTT): 21400 nM
COc1nc(NCc2cn(-c3ccc(C(N)=O)cc3)nn2)nc(OC)n1 — IC50 (MTT; 72 h): 79.7 nM
Cc1ccc(-c2cc(-c3ccc(Cl)cc3)c3c(=O)[nH]c(=O)[nH]c3n2)cc1 — IC50 (MTT; 48 h): 5440 nM
Cc1nc(NC(=O)N2CCC[C@H]2C(N)=O)sc1-c1ccnc(C(C)(C)C(F)(F)F)c1 — IC50 (MTT): 4340 nM
COc1nc(NCc2cn(-c3ccc(NC(=O)c4ccc(C(F)(F)F)cc4)cc3)nn2)nc(OC)n1 — IC50 (MTT; 72 h): 39.9 nM
Cc1nc(N(Cc2ccccc2)c2ccc3c(c2)/C(=C/c2ccccc2)C(=O)N3Cc2ccccc2)c2ccccc2n1 (mixture of isomers) — IC50 (MTT): 980 nM
Cc1nc2ccc(CN(C)c3ccc(C(=O)N[C@@H](CCC(=O)O)C(=O)O)s3)cc2c(=O)[nH]1 — IC50 (MTT; 48 h): 1070 nM
